Experimental data from different studies.
Each line is one published result; the experiments were not run side by side.
Effect on: cell growth or viability

| SMILES | cell line | technique | time | IC50 [nM] |
| --- | --- | --- | --- | --- |
| CC(C)C[C@H](NC(=O)[C@H](Cc1ccccc1)NC(=O)c1cnccn1)B(O)O | SK-N-MC | ATP luminescence | – | 7.8 |
| O=C(Nc1cccc(CO)c1)c1c[nH]c2ccc(Cl)cc12 | T24 | MTT | – | 16000 |
| O=C(Nc1cc(OCCN2CCCC2)c2ccccc2n1)c1cc(OCc2ccc(F)cc2)cc(C(=O)Nc2cc(OCCN3CCCC3)c3ccccc3n2)n1 | HT-1080 | ATP luminescence | 72 h | 8500 |
| CCN1C(=O)N(c2c(F)c(OC)cc(OC)c2F)Cc2cnc3[nH]c(CN4CCOCC4)cc3c21 | NCI-H716 | ATP luminescence | 96 h | 1.71 |
| O=C(Nc1ccccc1CO)c1c[nH]c2ccc(Cl)cc12 | T24 | MTT | – | 18000 |
| O=C(Nc1cc(OCCN2CCCC2)c2ccccc2n1)c1cc(Cl)cc(C(=O)Nc2cc(OCCN3CCCC3)c3ccccc3n2)n1 | HT-1080 | ATP luminescence | 72 h | 3400 |
| O=C1Nc2ccccc2C1=Cc1cc2cc(Cl)ccc2nc1Cl | CHO | MTT | 72 h | 38500 |
| CC(=O)O[C@H]1C(=O)[C@@]2(C)[C@H]([C@H](OC(=O)c3ccccc3)[C@]3(O)C[C@H](OC(=O)[C@H](O)[C@@H](NC(=O)c4ccccc4)c4ccccc4)C(C)=C1C3(C)C)[C@]1(OC(C)=O)CO[C@@H]1C[C@@H]2O | HCC1937 | ATP luminescence | 72 h | > 2500 |
| COc1cccc2c1C(=O)c1c(O)c3c(c(O)c1C2=O)C[C@@](O)(C(=O)CO)C[C@@H]3O[C@H]1C[C@H](N)[C@H](O)[C@H](C)O1 | A 172 | WST-1 | 72 h | 40 |
| CCCCCCCCCCCC(=O)Oc1c(C)c(O)c(C(=O)/C=C/c2ccccc2)c(OC)c1C | SH-SY5Y | SRB | 72 h | > 50000 |
| Cn1ccnc1CNCCNc1ccnc2cc(Cl)ccc12 | CHO | MTT | – | 240000 |
| C=C(C)C(=O)Nc1ccc(-c2c(-c3ccc(Oc4nccc(C)n4)c(F)c3)c3c(N)ncnc3n2C)cc1 | NCI-H716 | ATP luminescence | 96 h | 2.09 |
| Clc1ccc2c(NCCN(Cc3ccccn3)Cc3ccccn3)ccnc2c1 | CHO | MTT | – | > 240000 |
| Cc1cc(C)cc(COc2cc3c(cc2OCc2cc(C)cc(C)c2)[C@H]2C[C@](O)(Cc4cn(Cc5ccncc5)nn4)C[C@H](C)N2CC3)c1 | GES1 | MTT | 48 h | 2550 |
| NCCCOc1cc(NC(=O)c2cc(OCCN)cc(C(=O)Nc3cc(OCCCN)c4ccccc4n3)n2)nc2ccccc12 | HT-1080 | ATP luminescence | 72 h | 6800 |
| CC(C)/N=C1\c2cc(C(N)=O)nc3c(N)c(Cl)c(N)c(c23)N1C | HCC4017 | – | – | 480 |

| SMILES | cell line | technique | time | IC50 [nM] |
| --- | --- | --- | --- | --- |
| C[C@H](NC(=O)c1cccc2ccccc12)C(=O)Nc1ccccc1Oc1ccccc1 | SH-SY5Y | – | – | 4000 |
| NCCOc1cc(C(=O)Nc2cc(OCCN)c3ccccc3n2)nc(C(=O)Nc2cc(OCCN)c3ccccc3n2)c1 | HT-1080 | ATP luminescence | 72 h | 600 |
| CCN1CCN(c2ccc(Nc3cc(N(C)C(=O)Nc4c(Cl)c(OC)cc(OC)c4Cl)ncn3)cc2)CC1 | SNU-16 | ATP luminescence | 96 h | 9.31 |
| CCN(CC)CCNC(=O)c1c(C)[nH]c(/C=C2\C(=O)Nc3ccc(F)cc32)c1C | IEC-6 | – | 72 h | 3060 |
| COc1cc(C(=O)Nc2cc(OC)c3ccccc3n2)nc(C(=O)Nc2cc(OC)c3ccccc3n2)c1 | HT-1080 | ATP luminescence | 72 h | > 40000 |
| COc1cc(Nc2nccc(-c3cnn4nc(OC)ccc34)n2)cc(C(F)(F)F)c1 | SK-N-MC | ATP luminescence | – | 130 |
| NCCOc1cc(NC(=O)c2cc(OCc3ccc(F)cc3)cc(C(=O)Nc3cc(OCCN)c4ccccc4n3)n2)nc2ccccc12 | HT-1080 | ATP luminescence | 72 h | 1600 |
| CCCON(Cc1ccc(C(=O)NO)cc1)C(=O)Nc1ccccc1 | SUP-B15 | ATP luminescence | 72 h | 6780 |
| COc1ccc(OC)c(NC(=S)NN=Cc2ccccn2)c1 | BHK | SRB | 48 h | 111000 |
| NCCCOc1cc(NC(=O)c2cccc(C(=O)Nc3cc(OCCCN)c4ccccc4n3)n2)nc2ccccc12 | HT-1080 | ATP luminescence | 72 h | 1100 |
| O=C1Nc2ccccc2C1=Cc1cc2ccccc2nc1Cl | CHO | MTT | 72 h | > 100000 |
| COc1c(C)c(OC)c2c(c1C)OC(c1ccccc1)CC2=O (centres unmarked) | SH-SY5Y | SRB | 72 h | > 50000 |
| CCCCCC/N=C1\c2cc(C(N)=O)nc3c(N)c(Cl)c(N)c(c23)N1C | HCC4017 | – | – | 2870 |
| CN(C)CCCOc1cc(NC(=O)c2cc(Cl)cc(C(=O)Nc3cc(OCCCN(C)C)c4ccccc4n3)n2)nc2ccccc12 | HT-1080 | ATP luminescence | 72 h | 1800 |
| Cc1cc(C)cc(COc2cc3c(cc2OCc2cc(C)cc(C)c2)[C@H]2C[C@](O)(Cc4cn(Cc5ccc(S(C)(=O)=O)cc5)nn4)C[C@H](C)N2CC3)c1 | GES1 | MTT | 48 h | 2050 |
| CCCON(Cc1ccc(C(=O)NO)cc1)C(=O)Nc1ccc(N(C)C)cc1 | SUP-B15 | ATP luminescence | 72 h | 6620 |
